In ChEMBL document CHEMBL2434857, “Imidazopyridazines as potent inhibitors of Plasmodium falciparum calcium-dependent protein kinase 1 (PfCDPK1): Preparation and evaluation of pyrazole linked analogues” (Bioorg Med Chem Lett, 2013):
Blank lines part the entries; values can stand above or below the compound they belong to. Activity calls are given as the source filed them. The calls are words filed in the database; no cut-off is given here.

What was measured:
[1] = Lipophilicity, log D of the compound in octanol-phosphate buffered saline at 100 uM after 12 hrs by shake flask method; format: physicochemical
[2] = molecular target: Serine/threonine-protein kinase PAK 4 (Homo sapiens) (UniProt O96013); experiment: Inhibition of human PAK4 at 1 uM
[3] = molecular target: Dual specificity tyrosine-phosphorylation-regulated kinase 1A (Homo sapiens) (UniProt Q13627); experiment: Inhibition of human DRYK1A at 1 uM
Homo sapiens [4] = species: Homo sapiens; experiment: Inhibition of human CK1 at 1 uM
[5] = molecular target: Casein kinase II (Homo sapiens) (UniProt P67870+P68400+P19784); experiment: Inhibition of human CK2 at 1 uM; format: protein-complex assay
[6] = molecular target: MAP/microtubule affinity-regulating kinase 3 (Homo sapiens) (UniProt P27448); experiment: Inhibition of human MARK3 at 1 uM
[7] = molecular target: Serine/threonine-protein kinase BRSK2 (Homo sapiens) (UniProt Q8IWQ3); experiment: Inhibition of human BRSK2 at 1 uM
[8] = molecular target: Phosphorylase kinase (Homo sapiens) (UniProt P15735+P46020+P46019+Q93100+Q16816); experiment: Inhibition of human PHK at 1 uM; format: protein-complex assay
[9] = molecular target: Rho-associated protein kinase 2 (Homo sapiens) (UniProt O75116); experiment: Inhibition of human ROCK2 at 1 uM
[10] = molecular target: MAP kinase-interacting serine/threonine-protein kinase 2 (Homo sapiens) (UniProt Q9HBH9); experiment: Inhibition of human MNK2 at 1 uM
[11] = molecular target: Tyrosine-protein kinase BTK (Homo sapiens) (UniProt Q06187); experiment: Inhibition of human BTK at 1 uM
[12] = molecular target: Maternal embryonic leucine zipper kinase (Homo sapiens) (UniProt Q14680); experiment: Inhibition of human MELK at 1 uM
[13] = molecular target: Serine/threonine-protein kinase 3 (Homo sapiens) (UniProt Q13188); experiment: Inhibition of human MST2 at 1 uM
[14] = molecular target: Ribosomal protein S6 kinase alpha-1 (Homo sapiens) (UniProt Q15418); experiment: Inhibition of human RSK1 at 1 uM
[15] = molecular target: MAP kinase-interacting serine/threonine-protein kinase 1 (Homo sapiens) (UniProt Q9BUB5); experiment: Inhibition of human MNK1 at 1 uM
[16] = molecular target: Receptor tyrosine-protein kinase erbB-4 (Homo sapiens) (UniProt Q15303); experiment: Inhibition of human HER4 at 1 uM
Homo sapiens [17] = species: Homo sapiens; experiment: Inhibition of human VEGFR at 1 uM
[18] = molecular target: Tyrosine-protein kinase Yes (Homo sapiens) (UniProt P07947); experiment: Inhibition of human YES1 at 1 uM
[19] = molecular target: Ephrin type-A receptor 2 (Homo sapiens) (UniProt P29317); experiment: Inhibition of human EPHA2 at 1 uM
[20] = molecular target: Interleukin-1 receptor-associated kinase 4 (Homo sapiens) (UniProt Q9NWZ3); experiment: Inhibition of human IRAK4 at 1 uM
[21] = molecular target: Proto-oncogene tyrosine-protein kinase Src (Homo sapiens) (UniProt P12931); experiment: Inhibition of human SRC at 1 uM
[22] = molecular target: Mitogen-activated protein kinase kinase kinase 9 (Homo sapiens) (UniProt P80192); experiment: Inhibition of human MLK1 at 1 uM
[23] = molecular target: Mitogen-activated protein kinase kinase kinase 11 (Homo sapiens) (UniProt Q16584); experiment: Inhibition of human MLK3 at 1 uM
[24] = molecular target: Misshapen-like kinase 1 (Homo sapiens) (UniProt Q8N4C8); experiment: Inhibition of human MINK1 at 1 uM
[25] = molecular target: Mitogen-activated protein kinase kinase kinase kinase 2 (Homo sapiens) (UniProt Q12851); experiment: Inhibition of human GCK at 1 uM
[26] = molecular target: NUAK family SNF1-like kinase 1 (Homo sapiens) (UniProt O60285); experiment: Inhibition of human NUAK1 at 1 uM
[27] = molecular target: Serine/threonine-protein kinase pim-1 (Homo sapiens) (UniProt P11309); experiment: Inhibition of human PIM1 at 1 uM
[28] = molecular target: Serine/threonine-protein kinase Chk1 (Homo sapiens) (UniProt O14757); experiment: Inhibition of human CHK1 at 1 uM
[29] = molecular target: Myosin light chain kinase, smooth muscle (Homo sapiens) (UniProt Q15746); experiment: Inhibition of human SmMLCK at 1 uM
[30] = molecular target: Serine/threonine-protein kinase N2 (Homo sapiens) (UniProt Q16513); experiment: Inhibition of human PRK2 at 1 uM
Plasmodium falciparum = experiment: Antiparasitic activity against Plasmodium falciparum assessed as parasite growth inhibition after 48 hrs by hydroethidine staining-based flow cytometric analysis; format: functional, organism-based
Procedure, shortened: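 Compounds diluted into 2% DMSO were added to cultured parasites 24 h post-invasion and incubated under static conditions. Cells were harvested 48 h later and stained for parasite DNA with hydroethidine for flow cytometry. Growth inhibition (%) = (1 − parasitaemia of treated culture / parasitaemia of control culture) × 100, and EC50 was derived from it.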

[31] = Inhibition of full length recombinant Plasmodium falciparum CDPK1 using MTIP as substrate assessed as amount of ATP remaining after 1 hr by luminescence assay
[32] = molecular target: Fibroblast growth factor receptor 1 (Homo sapiens) (UniProt P11362); experiment: Inhibition of human FGFR1 at 1 uM
[33] = molecular target: Tyrosine-protein kinase Lck (Homo sapiens) (UniProt P06239); experiment: Inhibition of human LCK at 1 uM
[34] = molecular target: Serine/threonine-protein kinase Chk2 (Homo sapiens) (UniProt O96017); experiment: Inhibition of human CHK2 at 1 uM
[35] = molecular target: Aurora kinase B (Homo sapiens) (UniProt Q96GD4); experiment: Inhibition of human Aurora kinase B at 1 uM
[36] = molecular target: Ribosomal protein S6 kinase alpha-5 (Homo sapiens) (UniProt O75582); experiment: Inhibition of human MSK1 at 1 uM
[37] = molecular target: Serine/threonine-protein kinase D1 (Homo sapiens) (UniProt Q15139); experiment: Inhibition of human PKD1 at 1 uM
[38] = Apparent permeability of the compound at 50 to 200 uM after 5 hrs by PAMPA; format: ADME

Chain of Mitogen-activated protein kinase kinase kinase 9 (Homo sapiens) (P80192 whole entry, looked up): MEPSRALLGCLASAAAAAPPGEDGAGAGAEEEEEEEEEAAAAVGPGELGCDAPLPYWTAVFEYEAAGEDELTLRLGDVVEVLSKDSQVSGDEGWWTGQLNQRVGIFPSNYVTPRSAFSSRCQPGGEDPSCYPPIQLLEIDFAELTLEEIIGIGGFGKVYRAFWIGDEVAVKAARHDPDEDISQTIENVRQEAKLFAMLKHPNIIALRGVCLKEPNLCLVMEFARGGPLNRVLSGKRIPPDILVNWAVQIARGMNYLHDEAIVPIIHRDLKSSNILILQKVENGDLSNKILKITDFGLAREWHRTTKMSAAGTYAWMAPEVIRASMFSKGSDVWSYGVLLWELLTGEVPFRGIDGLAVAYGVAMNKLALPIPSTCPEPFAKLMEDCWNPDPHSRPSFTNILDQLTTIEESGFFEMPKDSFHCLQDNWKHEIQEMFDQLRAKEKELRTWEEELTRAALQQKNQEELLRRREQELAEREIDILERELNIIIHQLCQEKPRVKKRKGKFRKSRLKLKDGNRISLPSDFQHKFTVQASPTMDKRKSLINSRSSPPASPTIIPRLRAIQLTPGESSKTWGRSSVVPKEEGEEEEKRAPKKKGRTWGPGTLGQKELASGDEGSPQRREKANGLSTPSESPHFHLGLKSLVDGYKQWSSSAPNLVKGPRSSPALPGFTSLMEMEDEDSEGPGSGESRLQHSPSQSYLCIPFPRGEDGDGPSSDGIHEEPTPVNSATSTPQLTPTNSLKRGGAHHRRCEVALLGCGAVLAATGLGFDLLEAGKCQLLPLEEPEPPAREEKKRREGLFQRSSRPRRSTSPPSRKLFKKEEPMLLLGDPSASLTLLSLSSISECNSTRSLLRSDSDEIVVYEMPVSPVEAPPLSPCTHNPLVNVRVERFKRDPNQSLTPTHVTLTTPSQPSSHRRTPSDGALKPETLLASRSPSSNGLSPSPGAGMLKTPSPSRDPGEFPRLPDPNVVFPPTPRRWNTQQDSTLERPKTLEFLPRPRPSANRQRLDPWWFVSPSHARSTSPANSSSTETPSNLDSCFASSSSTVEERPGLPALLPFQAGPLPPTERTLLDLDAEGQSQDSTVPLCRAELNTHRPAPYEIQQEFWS
Chain of Misshapen-like kinase 1 (Homo sapiens) (Q8N4C8 whole entry, looked up): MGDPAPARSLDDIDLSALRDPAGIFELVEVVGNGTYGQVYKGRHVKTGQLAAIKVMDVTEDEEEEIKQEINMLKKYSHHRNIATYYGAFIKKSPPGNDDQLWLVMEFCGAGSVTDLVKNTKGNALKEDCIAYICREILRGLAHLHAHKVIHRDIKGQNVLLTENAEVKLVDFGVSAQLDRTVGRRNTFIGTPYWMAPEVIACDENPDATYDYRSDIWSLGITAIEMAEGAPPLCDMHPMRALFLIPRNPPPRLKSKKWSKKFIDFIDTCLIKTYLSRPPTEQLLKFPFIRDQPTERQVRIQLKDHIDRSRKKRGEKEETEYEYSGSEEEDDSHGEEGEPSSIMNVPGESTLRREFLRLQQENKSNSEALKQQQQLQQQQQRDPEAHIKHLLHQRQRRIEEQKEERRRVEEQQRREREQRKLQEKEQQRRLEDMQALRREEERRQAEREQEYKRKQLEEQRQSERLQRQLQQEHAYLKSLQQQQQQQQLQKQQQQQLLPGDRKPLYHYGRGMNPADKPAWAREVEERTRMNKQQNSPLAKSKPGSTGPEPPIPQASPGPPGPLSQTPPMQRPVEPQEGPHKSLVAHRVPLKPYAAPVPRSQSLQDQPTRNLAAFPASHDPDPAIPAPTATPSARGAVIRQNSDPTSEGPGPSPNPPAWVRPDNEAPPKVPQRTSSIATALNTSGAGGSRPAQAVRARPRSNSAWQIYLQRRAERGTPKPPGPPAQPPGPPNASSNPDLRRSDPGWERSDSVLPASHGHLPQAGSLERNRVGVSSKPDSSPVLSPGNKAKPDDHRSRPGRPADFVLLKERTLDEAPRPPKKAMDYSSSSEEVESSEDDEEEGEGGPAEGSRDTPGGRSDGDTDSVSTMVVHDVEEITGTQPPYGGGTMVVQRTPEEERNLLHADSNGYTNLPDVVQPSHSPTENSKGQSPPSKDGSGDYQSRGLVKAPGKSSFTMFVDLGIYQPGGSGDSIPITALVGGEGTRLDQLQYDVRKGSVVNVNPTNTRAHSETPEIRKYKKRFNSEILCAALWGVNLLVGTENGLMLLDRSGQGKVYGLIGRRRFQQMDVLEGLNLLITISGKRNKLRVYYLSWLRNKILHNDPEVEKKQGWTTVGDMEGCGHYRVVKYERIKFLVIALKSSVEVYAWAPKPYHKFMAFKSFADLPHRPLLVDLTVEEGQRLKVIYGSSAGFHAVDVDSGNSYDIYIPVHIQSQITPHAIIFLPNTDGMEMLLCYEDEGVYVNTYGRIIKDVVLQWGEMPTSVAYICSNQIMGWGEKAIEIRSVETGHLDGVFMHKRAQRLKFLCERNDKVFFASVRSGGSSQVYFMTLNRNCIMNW
Chain of NUAK family SNF1-like kinase 1 (Homo sapiens) (O60285 whole entry): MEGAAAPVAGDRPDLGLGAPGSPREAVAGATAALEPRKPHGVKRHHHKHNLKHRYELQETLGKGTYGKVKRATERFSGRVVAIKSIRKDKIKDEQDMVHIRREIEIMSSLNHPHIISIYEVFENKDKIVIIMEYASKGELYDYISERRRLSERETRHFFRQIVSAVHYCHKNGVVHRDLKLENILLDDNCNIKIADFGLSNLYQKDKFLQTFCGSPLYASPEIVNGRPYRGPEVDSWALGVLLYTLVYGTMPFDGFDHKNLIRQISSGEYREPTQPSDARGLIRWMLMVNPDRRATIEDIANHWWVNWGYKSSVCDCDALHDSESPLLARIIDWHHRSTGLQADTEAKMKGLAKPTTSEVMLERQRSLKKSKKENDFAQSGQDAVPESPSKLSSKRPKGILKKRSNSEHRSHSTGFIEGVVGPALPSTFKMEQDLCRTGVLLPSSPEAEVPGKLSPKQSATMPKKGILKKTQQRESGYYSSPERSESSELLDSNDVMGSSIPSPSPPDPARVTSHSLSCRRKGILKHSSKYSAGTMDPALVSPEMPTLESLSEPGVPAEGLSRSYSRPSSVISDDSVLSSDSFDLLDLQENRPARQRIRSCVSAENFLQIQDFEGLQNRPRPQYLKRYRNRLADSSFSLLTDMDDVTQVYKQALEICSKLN
Chain of Mitogen-activated protein kinase kinase kinase 11 (Homo sapiens) (Q16584 whole entry, looked up): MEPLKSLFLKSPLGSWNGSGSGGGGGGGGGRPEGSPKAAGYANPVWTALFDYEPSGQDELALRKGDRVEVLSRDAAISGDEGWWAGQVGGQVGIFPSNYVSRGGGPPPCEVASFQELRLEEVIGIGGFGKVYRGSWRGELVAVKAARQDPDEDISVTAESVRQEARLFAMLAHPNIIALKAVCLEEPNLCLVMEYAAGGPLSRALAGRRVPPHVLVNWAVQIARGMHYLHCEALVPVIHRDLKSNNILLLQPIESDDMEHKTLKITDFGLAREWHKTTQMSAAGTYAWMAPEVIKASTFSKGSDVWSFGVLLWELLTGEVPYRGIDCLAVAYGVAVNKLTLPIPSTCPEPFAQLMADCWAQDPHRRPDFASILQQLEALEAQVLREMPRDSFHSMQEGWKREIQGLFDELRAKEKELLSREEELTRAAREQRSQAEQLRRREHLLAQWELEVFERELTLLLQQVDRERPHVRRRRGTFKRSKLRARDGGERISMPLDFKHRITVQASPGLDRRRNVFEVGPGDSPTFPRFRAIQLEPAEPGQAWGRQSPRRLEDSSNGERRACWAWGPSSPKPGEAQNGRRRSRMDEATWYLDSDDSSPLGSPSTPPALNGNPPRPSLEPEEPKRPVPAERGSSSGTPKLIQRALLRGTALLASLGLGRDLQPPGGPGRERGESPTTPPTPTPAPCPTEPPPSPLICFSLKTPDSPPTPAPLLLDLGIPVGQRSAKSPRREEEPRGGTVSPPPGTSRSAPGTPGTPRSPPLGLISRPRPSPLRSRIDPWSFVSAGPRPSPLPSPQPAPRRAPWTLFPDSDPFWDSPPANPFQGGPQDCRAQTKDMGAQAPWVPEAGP
Chain of Serine/threonine-protein kinase Chk1 (Homo sapiens) (O14757 whole entry): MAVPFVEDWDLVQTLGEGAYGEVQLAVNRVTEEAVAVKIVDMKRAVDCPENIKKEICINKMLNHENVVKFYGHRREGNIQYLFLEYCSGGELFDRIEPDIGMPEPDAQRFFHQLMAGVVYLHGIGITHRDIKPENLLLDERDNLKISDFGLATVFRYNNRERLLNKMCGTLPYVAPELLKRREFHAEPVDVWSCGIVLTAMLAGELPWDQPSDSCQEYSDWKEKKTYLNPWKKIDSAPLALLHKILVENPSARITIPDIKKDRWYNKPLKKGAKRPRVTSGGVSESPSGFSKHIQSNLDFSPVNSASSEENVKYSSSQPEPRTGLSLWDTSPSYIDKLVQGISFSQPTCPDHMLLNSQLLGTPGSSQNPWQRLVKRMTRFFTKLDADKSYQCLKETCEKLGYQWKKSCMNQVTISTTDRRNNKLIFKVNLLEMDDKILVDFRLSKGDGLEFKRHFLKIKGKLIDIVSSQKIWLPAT
Chain of MAP kinase-interacting serine/threonine-protein kinase 1 (Homo sapiens) (Q9BUB5 whole entry, looked up): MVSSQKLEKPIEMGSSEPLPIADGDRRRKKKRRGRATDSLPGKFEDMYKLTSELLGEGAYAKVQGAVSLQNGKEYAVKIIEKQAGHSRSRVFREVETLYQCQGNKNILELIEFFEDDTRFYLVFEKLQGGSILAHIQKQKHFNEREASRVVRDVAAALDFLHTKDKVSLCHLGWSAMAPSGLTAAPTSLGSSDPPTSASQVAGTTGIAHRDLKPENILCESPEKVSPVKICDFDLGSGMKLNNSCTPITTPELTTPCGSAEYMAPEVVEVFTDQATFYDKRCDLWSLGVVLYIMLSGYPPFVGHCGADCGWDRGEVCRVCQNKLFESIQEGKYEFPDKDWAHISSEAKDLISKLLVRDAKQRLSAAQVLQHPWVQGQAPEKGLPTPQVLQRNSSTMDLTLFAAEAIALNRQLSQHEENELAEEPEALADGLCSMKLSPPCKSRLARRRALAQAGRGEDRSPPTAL

SMILES: CN1CCC(Nc2ccc3ncc(-c4cnn(-c5ccc(F)cc5)c4)n3n2)CC1
- EC50 (Plasmodium falciparum): 561 nM
- logD at 12 h, 100 µM [1]: 2.8
- IC50 [31]: 45 nM

SMILES: CN1CCC(Nc2ccc3ncc(-c4cnn(C5CCCC5)c4)n3n2)CC1
- IC50 [31]: 1980 nM

SMILES: c1ccc(-n2cc(-c3cnc4ccc(NC5CCNCC5)nn34)cn2)cc1
- inhibition [15]: Active
- inhibition [32]: Active
- inhibition [16]: Active
- inhibition (Homo sapiens [17]): Active
- inhibition [18]: Active
- inhibition [19]: Active
- inhibition [33]: Active
- inhibition [20]: Active
- inhibition [21]: Active
- inhibition [22]: Active
- inhibition [23]: Active
- inhibition [24]: Active
- inhibition [25]: Active
- inhibition [26]: Active
- inhibition [27]: Active
- inhibition [28]: Active
- inhibition [34]: Active
- inhibition [35]: Active
- inhibition [36]: Active
- inhibition [29]: Active
- inhibition [37]: Active
- inhibition [30]: Active

SMILES: CN1CCC(Nc2ccc3ncc(-c4cnn(Cc5ccccc5F)c4)n3n2)CC1
- logD at 12 h, 100 µM [1]: 3
- IC50 [31]: 331 nM

More lines, main results first:

- logD at 12 h, 100 µM [1]: 2.9
SMILES: CN1CCC(Nc2ccc3ncc(-c4cnn(-c5ncccc5F)c4)n3n2)CC1

- inhibition [2]: Active
- inhibition [3]: Active
- inhibition (Homo sapiens [4]): Active
- inhibition [5]: Active
- inhibition [6]: Active
- inhibition [7]: Active
- inhibition [8]: Active
- inhibition [9]: Active
- inhibition [10]: Active
- inhibition [11]: Active
- inhibition [12]: Active
- inhibition [13]: Active
- inhibition [14]: Active
- inhibition [15]: Active
- inhibition [16]: Active
- inhibition (Homo sapiens [17]): Active
- inhibition [18]: Active
- inhibition [19]: Active
- inhibition [20]: Active
- inhibition [21]: Active
- inhibition [22]: Active
- inhibition [23]: Active
- inhibition [24]: Active
- inhibition [25]: Active
- inhibition [26]: Active
- inhibition [27]: Active
- inhibition [28]: Active
- inhibition [29]: Active
- inhibition [30]: Active
SMILES: CN1CCC(Nc2ccc3ncc(-c4cnn(-c5ccc(C#N)cc5)c4)n3n2)CC1

- logD at 12 h, 100 µM [1]: 2.9
SMILES: CN1CCC(Nc2ccc3ncc(-c4cnn(-c5ccc(F)cn5)c4)n3n2)CC1

- IC50 [31]: 71 nM
SMILES: CN1CCC(Nc2ccc3ncc(-c4cnn(-c5ccccc5)c4)n3n2)CC1

- logD at 12 h, 100 µM [1]: 2.9
SMILES: Cc1cc(F)ccc1-n1cc(-c2cnc3ccc(NC4CCN(C)CC4)nn23)cn1

- logD at 12 h, 100 µM [1]: 2.9
SMILES: CN1CCC(Nc2ccc3ncc(-c4cnn(-c5ccc(F)cc5F)c4)n3n2)CC1

- Papp at 5 h, up to 200 µM [38]: 11 ×10⁻⁶ cm/s
- logD at 12 h, 100 µM [1]: 3.1
- IC50 [31]: 20 nM
SMILES: CN1CCC(Nc2ccc3ncc(-c4cnn(-c5cccc(F)c5)c4)n3n2)CC1
- EC50 (Plasmodium falciparum): 394 nM
